Consider 2 compounds from ChEMBL document CHEMBL4152241, “Discovery of coumarin-dihydroquinazolinone analogs as niacin receptor 1 agonist with in-vivo anti-obesity efficacy” (Eur J Med Chem, 2018).

Each structure is given as a SMILES string. Activity calls are given as the source filed them. No cut-off for these calls is given here.

Assay [1] has as its system Mus musculus. The assay can be described thus: Effect on total cholesterol level in high fat diet-induced obese C57BL/6J mouse model at 20 mg/kg, po for 6 weeks (reference value: 120.8 +/- 7.206 mg/dl). The class given is functional.
Assay [2] concerns Mus musculus. The assay can be described thus: Effect on LDL cholesterol level in high fat diet-induced obese C57BL/6J mouse model at 20 mg/kg, po for 6 weeks (reference value: 11.56 +/- 1.587 mg/dl). The format is functional.
In assay [3] the test system is Mus musculus. The assay can be described thus: Effect on serum triglyceride level in high fat diet-induced obese C57BL/6J mouse model at 20 mg/kg, po for 6 weeks (reference value: 40.96 +/- 4.592 mg/dl). The format is functional.
Assay [4] concerns Mus musculus. The assay can be described thus: Anti-obesity activity in high fat diet-induced obese C57BL/6J mouse model assessed as plasma leptin level at 20 mg/kg, po for 6 weeks (reference value: 1751 +/- 325.4 pg/mg). The format is functional.
Assay [5] relates to Mus musculus. The assay can be described thus: Anti-obesity activity in high fat diet-induced obese C57BL/6J mouse model assessed as reduction in body weight gain at 20 mg/kg, po for 6 weeks. The format is functional, organism-based. Summed up:
(§1)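 Male C57BL/6J mice, 5-6 weeks old, 22-25 g, fed 60% fat diet to induce obesity. Dosed orally once at 20 mg/kg for six weeks; drug dissolved in DMSO, then mixed into 5% gum acacia in normal saline (working DMSO <5%). Controls were vehicle-treated HFD mice. Body weight was tracked, and fasting glucose was read by glucose meter after a 16 h fast; n=4-6.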

Assay [6] deals with Mus musculus. The assay can be described thus: Anti-obesity activity in high fat diet-induced obese C57BL/6J mouse model assessed as reduction in body weight at 20 mg/kg, po for 6 weeks. The class given is functional. The procedure, abridged:
as §1

Assay [7] concerns Mus musculus. The assay can be described thus: Effect on HDL cholesterol level in high fat diet-induced obese C57BL/6J mouse model at 20 mg/kg, po for 6 weeks (reference value: 57.8 +/- 3.385 mg/dl). The format is functional.
Assay [8] concerns Mus musculus. The assay can be described thus: Anti-obesity activity in high fat diet-induced obese C57BL/6J mouse model assessed as lean mass at 20 mg/kg, po for 6 weeks by NMR-MRI analysis (reference value: 25.58 +/- 0.6789 g). The class given is functional.
Assay [9] has as its system Mus musculus. The assay can be described thus: Anti-obesity activity in high fat diet-induced obese C57BL/6J mouse model assessed as fat mass at 20 mg/kg, po for 6 weeks by NMR-MRI analysis (reference value: 16.52 +/- 1.154 g). The format is functional.
In assay [10] the test system is Mus musculus. The assay can be described thus: Antiobesity activity in high fat diet-induced obese C57BL/6J mouse model assessed as improvement in glucose tolerance at 20 mg/kg, po measured post glucose challenge by intraperitoneal glucose tolerance test. The format is functional, organism-based. The procedure, abridged:
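After six weeks of oral dosing (20 mg/kg) in HFD obese C57BL/6J mice, animals were fasted 16 h and baseline glucose was taken from the tail tip. Glucose 2 g/kg was given i.p., and blood glucose was measured at 15, 30, 60, 90 and 120 min. Mean ± SEM, 4-5 mice/group.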

Assay [11] concerns Mus musculus. The assay can be described thus: Anti-obesity activity in high fat diet-induced obese C57BL/6J mouse model assessed as fasting glucose level at 20 mg/kg, po for 6 weeks (reference value: 93.17 +/- 5.793 mg/dL). The class given is functional. The procedure, abridged:
as §1

Assay [12] relates to Mus musculus. The assay can be described thus: Anti-obesity activity in high fat diet-induced obese C57BL/6J mouse model assessed as decrease in fat mass at 10 mg/kg, po for 6 weeks by NMR-MRI analysis. The class given is functional, organism-based. Summed up:
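Male C57BL/6J mice, 5-6 weeks old (22-25 g), made obese on a 60% fat diet. Dosed orally for six weeks, dissolved in DMSO then mixed into 5% gum acacia in normal saline (working DMSO <5%), against HFD vehicle-treated mice. Total body fat compared at end of treatment, n=4-5/group, by one-way ANOVA with Newman-Keuls test.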

Assay [13] relates to Mus musculus. The assay can be described thus: Anti-obesity activity in high fat diet-induced obese C57BL/6J mouse model assessed as reduction in body weight gain at 10 mg/kg, po for 6 weeks. The format is functional, organism-based. Summed up: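 High-fat (60% fat) diet-induced obese male C57BL/6J mice, started at 5-6 weeks old and 22-25 g. Oral dosing for six weeks from a DMSO stock diluted into 5% gum acacia/normal saline (working DMSO <5%), against HFD vehicle controls. Cumulative body weight gain tracked over treatment, n=4-5, analysed by two-way ANOVA.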

Regarding `COc1ccc(-c2cc3cc(C4Nc5ccccc5C(=O)N4C)cc(C)c3oc2=O)cc1` (stereo not drawn), the Activity with Mus musculus [1] came to 95.6 mg/dL; in the assay with Mus musculus [2] it was 10.4 mg/dL; with Mus musculus [3], 36.97 mg/dL; in the assay with Mus musculus [4] it was 807.6 pg/mg; in the assay with Mus musculus [6], 0.72 g; with Mus musculus [7], 45.92 mg/dL. The values for the Activity in the assay on Mus musculus [8], with Mus musculus [9] and in the assay with Mus musculus [11] were 23.16 g, 13.01 g and 63 mg/dL, respectively. Also, the result in the assay with Mus musculus [5] was Active. The outcome in the assay on Mus musculus [10] was inactive.
Turning to `C[C@H]1CNCCc2ccc(Cl)cc21`, the outcome in the assay on Mus musculus [12] and in the assay on Mus musculus [13] was Active.
